From ChEMBL document CHEMBL3525963, “Tissue distribution and elimination of [14C]apixaban in rats” (Drug Metab Dispos, 2011)

Experiments:
Set-up in all cases: dose 5 mg/kg, dosed compound name [14C]-apixaban, route oral
Details in all cases: in vivo
Brain [1] = experiment: Biodistribution in female Sprague-Dawley rat brain at 5 mg/kg, po administered as single dose measured after 8 hrs; format: ADME, organism-based
Method in brief: (§1)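 [14C]Apixaban (1.0 mg/mL, 20 μCi/mL in 0.5% Tween 80 in Labrafil) given as a single oral gavage of 5 mg/kg (100 μCi/kg) to fasted female SD rats, one rat per time point. Carcasses were frozen in hexane/dry ice and cut into 40 µm sagittal sections for QWBA against [14C]glucose standards. Brain radioactivity is reported as µg eq/g, with LLOQ 0.037 µg eq/g.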

Rattus norvegicus [2] = experiment: Biodistribution in female Sprague-Dawley rat bone marrow at 5 mg/kg, po administered as single dose measured after 72 hrs; format: ADME, organism-based
Method in brief: (§2)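 Quantitative whole-body autoradiography was run after a single 5 mg/kg (100 μCi/kg) oral gavage to fasted female or pregnant SD rats, one rat per time point. Carcasses were frozen in hexane/dry ice, and 40 µm sagittal sections were dried at −20°C for at least 48 h. Sections were exposed to a phosphor plate alongside [14C]glucose standards (0.001–6.5 µCi/g). Results are µg eq/g, with LLOQ 0.037 µg eq/g.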

Muscle tissue = experiment: Biodistribution in pregnant Sprague-Dawley rat muscle at 5 mg/kg, po administered as single dose measured after 0.5 hrs; format: ADME, organism-based
Rattus norvegicus [3] = experiment: Biodistribution in male Sprague-Dawley rat brown fat at 5 mg/kg, po administered as single dose measured after 4 hrs; format: ADME, organism-based, Brown adipose tissue
Method in brief: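 Fasted male rats, 225-252 g, received [14C]apixaban by single oral gavage at 100 μCi/kg in 0.5% Tween 80/Labrafil. One rat was killed per time point and the carcass frozen. Tissue radioactivity was quantified by QWBA (40 µm sagittal sections, phosphor plate, [14C]glucose calibration) as µg eq apixaban/g, with LLOQ 0.037 μg eq/g.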

Rattus norvegicus [4] = experiment: Biodistribution in female Sprague-Dawley rat kidney cortex at 5 mg/kg, po administered as single dose measured after 0.5 hrs; format: ADME, organism-based
Method in brief: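 [14C]apixaban (20 μCi/mL in dosing solution) in 0.5% Tween 80 in Labrafil given by oral gavage to fasted female rats, 206-213 g, at 100 μCi/kg. One rat per time point was euthanized and snap-frozen. Sagittal 40 µm whole-body sections were read by QWBA phosphor imaging against [14C]glucose standards. Results are in µg eq apixaban/g, with LLOQ 0.037 μg eq/g.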

Rattus norvegicus [5] = experiment: Biodistribution in fetal liver of pregnant Sprague-Dawley rat at 5 mg/kg, po administered as single dose measured after 24 hrs; format: ADME, organism-based
Method in brief: (§3)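 Fasted pregnant SD rats (n=6, 270-319 g) each received one oral gavage dose of [14C]apixaban, 5 mg/kg (100 μCi/kg), in 0.5% Tween 80/Labrafil. One rat was killed at each of 0.5, 1, 4, 8, 24 and 48 h. Carcasses were frozen in hexane/dry ice, cut into 40 µm sagittal sections, exposed to phosphor plates and quantified against [14C]glucose standards as µg eq/g. LLOQ was 0.037 µg eq/g.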

Adrenal gland [6] = experiment: Biodistribution in male Sprague-Dawley rat adrenal gland at 5 mg/kg, po administered as single dose measured after 24 hrs; format: ADME, organism-based
Method in brief: (§4)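 Fasted male SD rats (225-252 g) each received one oral gavage dose of [14C]apixaban, 5 mg/kg (100 μCi/kg), in 0.5% Tween 80/Labrafil vehicle. One rat was killed per time point, from 0.5 to 168 h. Frozen carcasses were cut into 40 µm sagittal whole-body sections and read by QWBA phosphor imaging against [14C]glucose calibrants. Results are in µg apixaban eq/g; BLQ <0.037 µg eq/g.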

Adrenal gland [7] = experiment: Biodistribution in male Sprague-Dawley rat adrenal gland at 5 mg/kg, po administered as single dose measured after 1 hr; format: ADME, organism-based
Method in brief: (§5)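 [¹⁴C]Apixaban given by oral gavage at 5 mg/kg (100 μCi/kg) in 0.5% Tween 80 in Labrafil (1.0 mg/mL dosing solution) to rats fasted overnight through 4 h post-dose. One rat per time point; carcass frozen in hexane/dry ice. Quantitative whole-body autoradiography used 40 µm sagittal sections and a phosphor imaging plate calibrated with [¹⁴C]glucose standards (0.001–6.5 μCi/g). Read-out in µg eq apixaban/g; LLOQ 0.037 μg eq/g.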

Thymus [8] = experiment: Biodistribution in pregnant Sprague-Dawley rat thymus at 5 mg/kg, po administered as single dose measured after 1 hr; format: ADME, organism-based
Brain [9] = experiment: Biodistribution in female Sprague-Dawley rat brain at 5 mg/kg, po administered as single dose measured after 0.5 hrs; format: ADME, organism-based; method in brief: as §1
Rattus norvegicus [10] = experiment: Biodistribution in female Sprague-Dawley rat kidney cortex at 5 mg/kg, po administered as single dose measured after 24 hrs; format: ADME, organism-based; method in brief: as §2
Harderian gland = experiment: Biodistribution in male Sprague-Dawley rat harderian gland at 5 mg/kg, po administered as single dose measured after 4 hrs; format: ADME, organism-based; method in brief: as §5
Lung = experiment: Biodistribution in pregnant Sprague-Dawley rat lung at 5 mg/kg, po administered as single dose measured after 24 hrs; format: ADME, organism-based
Rattus norvegicus [11] = experiment: Biodistribution in fetal liver of pregnant Sprague-Dawley rat at 5 mg/kg, po administered as single dose measured after 4 hrs; format: ADME, organism-based
Method in brief: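 Pregnant rats, 270-319 g and fasted overnight, received [14C]apixaban by oral gavage at 100 μCi/kg in 0.5% Tween 80/Labrafil. One dam per time point was euthanized and frozen in hexane/dry ice. Fetal tissue radioactivity was measured by QWBA on 40 µm sagittal sections calibrated with [14C]glucose standards. Values are in µg eq/g, with LLOQ 0.037 μg eq/g.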

[12] = Drug level in lactating Sprague-Dawley rat milk at 5 mg/kg, po administered as single dose after 0 to 24 hrs; format: ADME, organism-based
Adrenal gland [13] = experiment: Biodistribution in female Sprague-Dawley rat adrenal gland at 5 mg/kg, po administered as single dose measured after 72 hrs; format: ADME, organism-based; method in brief: as §2
Thymus [14] = experiment: Biodistribution in female Sprague-Dawley rat thymus at 5 mg/kg, po administered as single dose measured after 1 hr; format: ADME, organism-based; method in brief: as §5
Rattus norvegicus [15] = experiment: Biodistribution in male Sprague-Dawley rat pituitary gland at 5 mg/kg, po administered as single dose measured after 0.5 hrs; format: ADME, organism-based
Adrenal gland [16] = experiment: Biodistribution in pregnant Sprague-Dawley rat adrenal gland at 5 mg/kg, po administered as single dose measured after 24 hrs; format: ADME, organism-based; method in brief: as §3
Rattus norvegicus [17] = experiment: Biodistribution in pregnant Sprague-Dawley rat pituitary gland at 5 mg/kg, po administered as single dose measured after 1 hr; format: ADME, organism-based
Spleen [18] = experiment: Biodistribution in male Sprague-Dawley rat spleen at 5 mg/kg, po administered as single dose measured after 8 hrs; format: ADME, organism-based; method in brief: as §4
Rattus norvegicus [19] = experiment: Biodistribution in pregnant Sprague-Dawley rat bone marrow at 5 mg/kg, po administered as single dose measured after 48 hrs; format: ADME, organism-based; method in brief: as §3
[20] = Cmax in lactating Sprague-Dawley rat milk at 5 mg/kg, po administered as single dose; format: ADME, organism-based
Method in brief: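 Lactating SD rats received a single oral gavage of 5 mg/kg (108 μCi/kg) in 0.5% Tween 80/Labrafil. Three rats were sampled per time point at 0.5-24 h. Oxytocin was given sc 15 min before milking under anesthesia. Milk, blood and plasma were counted in duplicate by liquid scintillation for 10 min and expressed as apixaban equivalents.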

Spleen [21] = experiment: Biodistribution in male Sprague-Dawley rat spleen at 5 mg/kg, po administered as single dose measured after 72 hrs; format: ADME, organism-based; method in brief: as §4

Radiolabel recovery (Brain [1]): < 0.037 ugequiv/g | Radiolabel recovery (Rattus norvegicus [2]): Not detected assumed BLQ | Radiolabel recovery (Muscle tissue): 0.37 ugequiv/g | Radiolabel recovery (Rattus norvegicus [3]): 0.53 ugequiv/g | Radiolabel recovery (Rattus norvegicus [4]): 0.82 ugequiv/g | Radiolabel recovery (Adrenal gland [7]): 1.2 ugequiv/g | Radiolabel recovery (Thymus [8]): 0.58 ugequiv/g | Radiolabel recovery (Brain [9]): < 0.037 ugequiv/g | Radiolabel recovery (Rattus norvegicus [10]): Not detected assumed BLQ | Radiolabel recovery (Harderian gland): 0.42 ugequiv/g | Radiolabel recovery (Lung): < 0.037 ugequiv/g | Radiolabel recovery (Rattus norvegicus [11]): 0.32 ugequiv/g | Radiolabel recovery [12]: 4.6 µg/mL | Radiolabel recovery (Adrenal gland [13]): Not detected assumed BLQ | Radiolabel recovery (Thymus [14]): 0.27 ugequiv/g | Radiolabel recovery (Rattus norvegicus [15]): 0.26 ugequiv/g | Radiolabel recovery (Rattus norvegicus [17]): 0.93 ugequiv/g | Radiolabel recovery (Spleen [18]): 0.09 ugequiv/g | Radiolabel recovery (Rattus norvegicus [19]): Not detected assumed BLQ | Cmax [20]: 8920 ngequiv/g | Radiolabel recovery (Spleen [21]): Not detected assumed BLQ
SMILES: COc1ccc(-n2nc(C(N)=O)c3c2C(=O)N(c2ccc(N4CCCC[14C]4=O)cc2)CC3)cc1
Radiolabel recovery (Rattus norvegicus [5]): Not sampled as not visualised in autoradiograph | Radiolabel recovery (Adrenal gland [6]): Not sampled as not visualised in autoradiograph | Radiolabel recovery (Adrenal gland [16]): Not sampled as not visualised in autoradiograph
